This note sets out measurements from ChEMBL document CHEMBL1149480, “Discovery of a novel series of inhibitors of human cytomegalovirus primase” (Bioorg Med Chem Lett, 2006).

The source made the active and inactive calls. The rule behind the calls is not given here. Some results are limits rather than exact numbers.

Test [1] relates to Murid betaherpesvirus 1. In words: Antiviral activity against mouse CMV. The class given is functional, organism-based.
The test system of test [2] is Caviid betaherpesvirus 2. In words: Antiviral activity against guinea pig CMV. The class given is functional, organism-based.
Test [3] relates to Human gammaherpesvirus 4. The test is described as follows: Antiviral activity against EBV. Type of test: functional, organism-based.
Test [4] in a line: Ratio of antiviral activity against human CMV to rhesus CMV. The class given is functional, Cercopithecine herpesvirus 8.
Test [5] concerns Human immunodeficiency virus. The test is described as follows: Antiviral activity against HIV. Type of test: functional, organism-based.
The test system of test [6] is Murid betaherpesvirus 2. In words: Antiviral activity against rat CMV. Type of test: functional, organism-based.
Test [7] concerns HFF. The test is described as follows: Antiviral activity against human CMV by luciferase reporter gene assay in HFF cells. The class given is functional, cell-based. Put shortly:
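HFF cells (10^4/well) were rested 2 h, then infected with rhCMVLuc at MOI 1 pfu/cell. Inoculum was removed after 1 h and drug added (0.005–5 µM or 0.05–50 µM) for 48 h at 37 °C. Luciferase was read with Mg(OAc)2, 30 mM Tricine pH 7.8 and 200 µM EDTA. IC50 is 50% inhibition of hCMV DNA replication.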
For orientation: A reporter such as luciferase makes a cellular process visible.

The test system of test [8] is Human alphaherpesvirus 1. In words: Antiviral activity against HSV. Type of test: functional, organism-based.
Test [9] deals with Human betaherpesvirus 6. In words: Antiviral activity against HHV6. The class given is functional, organism-based.
Test [10] has as its system Human betaherpesvirus 5. The test is described as follows: Inhibition of human CMV growth by plaque reduction assay. Type of test: functional. Put shortly:
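Plaques counted after 10-day incubation of 10^5 cells infected with 1000 pfu of wild-type, clinical-isolate or resistant virus; IC99.9 is the drug amount inhibiting plaque formation by 99.9%.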
A general note: In a plaque reduction assay, fewer plaques than in the control indicate reduced infectivity or spread.

Test [11] relates to Human betaherpesvirus 5. In words: Inhibition of human CMV growth by viral yield assay. Type of test: functional. Put shortly: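 Viral yield: once CPE appeared, well supernatants were serially diluted 1:2 sixteen times and used to infect fresh HFF cells (10^4/well). Inoculum was removed after 1 h; cells were incubated 5–7 days until CPE. Yield was quantified and IC99.9 taken as the drug concentration giving 99.9% inhibition of replication.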

Test [12] relates to Jurkat. The test is described as follows: Cytotoxicity against human Jurkat cells. The class given is functional, cell-based. The gist of the method: (§1)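 HFF or Jurkat cells were seeded and compound added 3 h later. Alamar blue staining at 0, 24, 48 and 72 h, then a further 3 h incubation, with fluorescence read-out. IC50 is the concentration inhibiting cell growth by 50%.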

The subject of test [13] is HFF. In words: Cytotoxicity against HFF cells. The class given is functional, cell-based. The following applies: Homo sapiens. The gist of the method:
as §1

Test [14] concerns HFF. The test is described as follows: Antiviral activity against human CMV by dot blot assay in HFF cells. The class given is functional, cell-based. The gist of the method: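 Dot blot DNA replication readout. HFF cells were seeded at 2 × 10^4 cells/well and infected with rhCMVLuc, clinical isolates or wild-type virus, then incubated 72 h with drug. Cells were lysed in 0.4 N NaOH, 0.5 M EDTA, applied to membrane by microfiltration and UV-crosslinked. DNA was hybridized to a hCMV-specific 32P probe and detected by phosphorimaging.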

By IC50 is commonly meant the concentration that inhibits the measured activity by half. For `Cc1cn(-c2nc(N(C)Cc3ccccc3)nc(C)c2[N+](=O)[O-])cn1`, the outcome in test [1], in [2], in test [3], in [5], in test [6] and in test [8] was inactive. Moreover, the outcome in [9] was inactive. For the same molecule, the Selectivity ratio entry in test [4] is on record as “>=10”. Moreover, the IC50 in test [7] stood at 10 µM.
For `Cc1nccn1-c1nc(N(C)Cc2ccccc2)ncc1[N+](=O)[O-]`, the result in [1], in test [2], in [3], in test [5], in test [6] and in test [8] was inactive. Besides, in test [9], the result was inactive. Moreover, the Selectivity ratio result in test [4] was “>=10”. Also, inhibition in test [7] was half-maximal at 3 µM (IC50).
Take `Cc1nc(N(C)Cc2ccccc2)nc(-n2ccnc2C(C)C)c1[N+](=O)[O-]`: the result in [1], in [2], in [3], in test [5], in test [6] and in [8] was inactive. Moreover, the result in [9] was inactive. Besides, in [4], the Selectivity ratio result is given as “>=10”. The same molecule displayed an IC50 in [7] of 0.77 µM.
As to `Nc1nc2c(ncn2COC(CO)CO)c(=O)[nH]1` [GANCICLOVIR], the IC100 came to 10 µM in [10] and 5 µM in test [11]. Also, the IC50 in test [12] and in test [13] was greater than 100 µM in each case.
As to `CCCCN(C)c1nc(C)c([N+](=O)[O-])c(-n2ccnc2C)n1`, the result in [1], in [2], in [3], in test [5], in test [6] and in test [8] was inactive. Besides, the outcome in test [9] was inactive. The Selectivity ratio result in test [4] is “>=10”. The molecule further gave a concentration for half-maximal inhibition (IC50) in test [14] of 0.3 µM.
Turning to `Cc1nc(N(C)Cc2ccccc2)nc(-n2c(C)nc3ccccc32)c1[N+](=O)[O-]`, the outcome in test [1], in test [2], in [3], in test [5], in test [6] and in test [8] was inactive. Besides, the result in test [9] was inactive. The Selectivity ratio entry in [4] was “>=10”. Moreover, the 50% inhibitory concentration (IC50) in [7] is greater than 30 µM.
Take `Cc1nccn1-c1nc(N(C)Cc2ccccc2)nc2c1S(=O)(=O)CC2`: the outcome in [1], in test [2], in [3], in test [5], in [6] and in [8] was inactive. The result in [9] was inactive. Further, the Selectivity ratio entry in test [4] was “>=10”. Also, in [7], the IC50 was greater than 30 µM.
On to `CCOc1nc(C)c([N+](=O)[O-])c(-n2ccnc2C)n1`, for which the outcome in test [1], in test [2], in test [3], in [5], in test [6] and in test [8] was inactive. The result in [9] was inactive. The Selectivity ratio result in test [4] is recorded as “>=10”. In [14], the 50% inhibitory concentration (IC50) is 0.67 µM.
In the case of `Cc1nc(N(C)Cc2ccccc2)nc(-n2ccnc2-c2ccccc2)c1[N+](=O)[O-]`, the outcome in [1], in test [2], in [3], in test [5], in test [6] and in [8] was inactive. The result in [9] was inactive. In addition, the Selectivity ratio result in test [4] was “>=10”. The same molecule yielded an IC50 in [7] of 5 µM.
For `CCc1nccn1-c1nc(N(C)Cc2ccccc2)nc(C)c1[N+](=O)[O-]`, the outcome in [1], in test [2], in [3], in test [5], in [6] and in test [8] was inactive. For the same molecule, in [9], the outcome was inactive. Moreover, the Selectivity ratio result in test [4] is “>=10”. Besides, 0.19 µM corresponded to half-maximal inhibition in [7] (IC50).
With `[3H]CC([3H])c1nc(N(C)Cc2ccccc2)nc(-n2ccnc2C)c1[N+](=O)[O-]` (configuration not stated), the Selectivity ratio result in test [4] is given as “>=10”.
As to `Cc1nc(N2CCC(C)CC2)nc(-n2ccnc2C)c1[N+](=O)[O-]`, the outcome in test [1], in test [2], in test [3], in test [5], in test [6] and in test [8] was inactive. Moreover, the result in test [9] was inactive. Besides, the Selectivity ratio entry in test [4] is listed as “>=10”. Also, in test [14], half-maximal inhibition (IC50) required 0.3 µM.
As to `Cc1nc(N(C)Cc2ccccc2)nc(-n2ccnc2)c1[N+](=O)[O-]`, the result in test [1], in test [2], in test [3], in [5], in [6] and in test [8] was inactive. Moreover, in test [9], the result was inactive. The Selectivity ratio result in [4] was “>=10”. Besides, the IC50 in test [7] was determined as 0.02 µM.
Consider `Cc1nccn1-c1nc(N(C)Cc2ccccc2)nc(Cl)c1[N+](=O)[O-]`, for which the outcome in test [1], in [2], in [3], in test [5], in test [6] and in [8] was inactive. Further, in test [9], the result was inactive. For the same molecule, the Selectivity ratio result in [4] is given as “>=10”. Besides, in [7], the 50% inhibitory concentration (IC50) is greater than 30 µM.
Consider `Cc1nc(N(C)Cc2ccccc2)nc(-n2ccnc2C)c1C#N`, for which the result in test [1], in test [2], in [3], in [5], in test [6] and in test [8] was inactive. Moreover, the outcome in test [9] was inactive. The Selectivity ratio entry in [4] was “>=10”. In addition, in test [7], the concentration for half-maximal inhibition (IC50) was greater than 30 µM.
On to `Cc1nc(N(C)Cc2ccccc2)nc(-n2ccnc2C)n1`, for which the result in [1], in test [2], in [3], in test [5], in test [6] and in test [8] was inactive. Also, the outcome in test [9] was inactive. Besides, in [4], the Selectivity ratio entry is recorded as “>=10”. For the same molecule, in test [7], the IC50 was greater than 30 µM.
For the molecule `Cc1nccn1-c1nc(N(C)Cc2ccccc2)nc(CCN(C)C)c1[N+](=O)[O-]`, the outcome in test [1], in [2], in test [3], in test [5], in test [6] and in test [8] was inactive. Also, in [9], the outcome was inactive. Besides, in test [4], the Selectivity ratio result was “>=10”. In test [7], this molecule had a 50% inhibitory concentration (IC50) of 6 µM.
Take `Cc1nccn1-c1nc(N(C)Cc2ccccc2)nc(C(C)C)c1[N+](=O)[O-]`: the result in [1], in [2], in test [3], in test [5], in test [6] and in test [8] was inactive. Also, in [9], the result was inactive. Besides, the Selectivity ratio entry in test [4] is “>=10”. The molecule also yielded a 50% inhibitory concentration (IC50) in test [7] of 3 µM.
Regarding `Nc1ccn(C[C@@H](CO)OCP(=O)(O)O)c(=O)n1.O.O` [CIDOFOVIR], the values for the IC100 in [10] and in test [11] were 2.5 µM and 1 µM, respectively. Besides, the IC50 in test [12] was 100 µM; in [13], greater than 100 µM.
On to `Cc1cc(-n2ccnc2C)nc(N(C)Cc2ccccc2)n1`, for which the outcome in test [1], in [2], in [3], in test [5], in [6] and in test [8] was inactive. In test [9], the result was inactive. The Selectivity ratio entry in [4] is “>=10”. For the same molecule, the IC50 in test [7] was greater than 30 µM.
